Laboratory results published in ChEMBL document CHEMBL1121699, “Induction of differentiation of leukemia cells in vitro by N-substituted amides, lactams, and 2-pyridones” (1981).

Tests used:
[1] = system: Erythroleukemia cell line; assay: Cell growth was measured on day 3, after murine erythroleukemia cells were exposed at a cell concentration of 1*10e5 cells/mL.; assay type: functional, Mus musculus
How it was run: (§1)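 Friend murine erythroleukemia cells (clone 745A) were grown in DMEM with 15% fetal calf serum at 37 °C in 10% CO2. Agents were given as aqueous, ethanol or acetone solutions at seeding (1 × 10^5 cells/mL) and left on continuously. Cells were counted electronically on day 3 or day 6 and expressed as percentage of control growth. Runs were in duplicate.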

[2] = system: Erythroleukemia cell line; assay: Concentration producing the maximum percentage of benzidine-positive cells after 6-days of continuous exposure in murine leukemia cells.; assay type: functional, cell-based; settings: Mus musculus
How it was run: (§2)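 Clone 745A erythroleukemia cells were exposed continuously from seeding (1 × 10^5 cells/mL) to graded twofold concentrations over at least a 10-fold range, in at least two experiments, with a Me2SO (210 mM) positive control. On day 6, hemoglobin-containing cells were stained blue with acid benzidine peroxide and counted by light microscopy. The optimum concentration was averaged across experiments.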

[3] = system: Erythroleukemia cell line; assay: Percentage of benzidine-positive murine erythroleukemia cells on day 6.; assay type: functional, Mus musculus; how it was run: as §2
[4] = system: Erythroleukemia cell line; assay: Cell growth was measured on day 6 after murine erythroleukemia cells were exposed at a cell concentration of 1*10e5 cells/mL.; assay type: functional, Mus musculus; how it was run: as §1

Row | Compound | Cell growth [1] [%] | Concentration [2] [mM] | Benzidine positive cells [3] [%] | Cell growth [4] [%]
1 | CCN1CCCC1=O | 53 | 10 | 90 | 81
2 | CC(C)n1ccccc1=O | 96 | 2 | 90 | 80
3 | CN1CCCCC1=O | 97 | 5 | 89 | 69
4 | CC(=O)Nc1ccncc1 | 37 | 5 | 34 | 60
5 | CC(=O)N(c1ccccn1)c1ccccn1 | 74 | 2 | 36 | 85
6 | CNC(=O)c1ccccc1 | 54 | 1 | 62 | 99
7 | Cn1ccccc1=O | 74 | 4 | 89 | 62
8 | Oc1ccccn1 | 114 | 16 | 95 | 77
9 | CC(=O)N1CCCC1=O | 156 | 20 | 73 | 116
10 | CN1CCCC1=O [METHYLPYRROLIDONE] | 97 | 10 | 87 | 83
11 | CC(=O)N1CCCCCC1=O | 102 | 4 | 53 | 85
12 | CC(=O)N1CCCCC1 | 50 | 8 | 85 | 138
13 | O=C(Nc1ccccn1)c1ccccn1 | 35 | 1 | 33 | 50
14 | CCN1CCCCCC1=O | 106 | 4 | 96 | 63
15 | CC(=O)N1CCCC1 | 54 | 4 | 60 | 99
16 | CN1CCCCCC1=O | 109 | 2 | 90 | 68
17 | CCN1CCCCC1=O | 186 | 4 | 87 | 84
18 | CC(=O)Nc1cccnc1 | 183 | 5 | 86 | 167

Row | Compound | Cell growth [1] [%] | Concentration [2] [mM] | Benzidine positive cells [3] [%] | Cell growth [4] [%]
19 | O=C(CCl)Nc1ccccn1 | 98 | 2 | 83 | 119
20 | CCCCn1ccccc1=O | 103 | 1 | 76 | 125
21 | CCn1ccccc1=O | 78 | 4 | 86 | 79
22 | CC(=O)N1CCCCC1=O | 170 | 20 | 86 | 74
23 | CC(=O)NC1CCCCC1 | 95 | 4 | 92 | 150
24 | O=C1CCCCCN1 [CAPROLACTAM] | 95 | 20 | 82 | 81
25 | O=C1CCCN1 [2-PYRROLIDONE] | 26 | 100 | 89 | 100
26 | O=C(Nc1ccccn1)C(F)(F)F | 98 | 1 | 69 | 89
27 | CCCn1ccccc1=O | 112 | 2 | 82 | 129
28 | CC(=O)N(C)C | 32 | 40 | 84 | 21
29 | CCCCCCn1ccccc1=O | 101 | 1 | 58 | 75
30 | CNC(C)=O | 121 | 40 | 90 | 55
31 | CNC(=O)c1ccccn1 | 50 | 2 | 60 | 80
32 | CC(=O)Nc1ccccn1 | 144 | 2 | 85 | 58
33 | O=C1CCCCN1 | 72 | 40 | 64 | 67
34 | CNC(=O)c1cccnc1 [NICOTINYL METHYLAMIDE] | 94 | 4 | 93 | 78
35 | CC(=O)Nc1ccccc1 [ACETANILIDE] | 75 | 4 | 71 | 65
